# Key:
# Format in all cases: functional
# Enterococcus faecium = assay: In vitro antibacterial activity against Vancomycin-susceptible Enterococcus faecium BM4147.1
# Method in brief: (§1)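 MICs by NCCLS broth dilution guidelines, modified by adding 0.02% bovine serum albumin to the growth medium; purified, resynthesized compounds tested against the expanded bacterial panel.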
# Enterococcus faecalis = assay: In vitro antibacterial activity against Vancomycin-resistant Enterococcus faecalis ATCC 51299
# Staphylococcus aureus [1] = assay: In vitro antibacterial activity against methicillin sensitive Staphylococcus aureus ATCC 25923; method in brief: as §1
# Staphylococcus aureus [2] = assay: In vitro antibacterial activity against methicillin resistant Staphylococcus aureus (MRSA) ATCC 33591
# Escherichia coli = assay: In vitro antibacterial activity against Escherichia coli (A G100B); method in brief: as §1
# Haemophilus influenzae [3] = assay: In vitro antibacterial activity against Haemophilus influenzae (ATTC31517); method in brief: as §1
# [4] = tested on: Staphylococcus epidermidis; assay: In vitro antibacterial activity against Staphylococcus epidermidis (ATCC 12228); method in brief: as §1
# Streptococcus pneumoniae = assay: In vitro antibacterial activity against Streptococcus pneumoniae (ATTC49619); method in brief: as §1
# Streptococcus pyogenes = assay: In vitro antibacterial activity against Streptococcus pyogenes (ATTC19615); method in brief: as §1
# Haemophilus influenzae [5] = assay: In vitro antibacterial activity against Haemophilus influenzae (acr, LS-2); method in brief: as §1
Structure (SMILES),MIC (Enterococcus faecium) [µg/mL],MIC (Enterococcus faecalis) [µg/mL],MIC (Staphylococcus aureus [1]) [µg/mL],MIC (Staphylococcus aureus [2]) [µg/mL],MIC (Escherichia coli) [µg/mL],MIC (Haemophilus influenzae [3]) [µg/mL],MIC [4] [µg/mL],MIC (Streptococcus pneumoniae) [µg/mL],MIC (Streptococcus pyogenes) [µg/mL],MIC (Haemophilus influenzae [5]) [µg/mL]
CNC(=O)C[C@@H]1NC(=O)c2csc(n2)-c2ccc(-c3nc(C(=O)NCC[N+]4([O-])CCOCC4)cs3)nc2-c2csc(n2)-c2csc(n2)C(C(O)c2ccccc2)NC(=O)CNC(=O)c2nc(sc2COC)[C@H](C(C)C)NC(=O)c2nc1sc2C (stereo partly drawn),0.5,2,1,1,,,,,,
CNC(=O)C[C@@H]1NC(=O)c2csc(n2)-c2ccc(-c3nc(C(=O)N[C@@H](CC(=O)O)C(=O)N[C@@H](CC(=O)O)C(N)=O)cs3)nc2-c2csc(n2)-c2csc(n2)C(C(O)c2ccccc2)NC(=O)CNC(=O)c2nc(sc2COC)[C@H](C(C)C)NC(=O)c2nc1sc2C (stereo partly drawn),,,> 32,> 32,,,,,,
CNC(=O)C[C@@H]1NC(=O)c2csc(n2)-c2ccc(-c3nc(C(=O)N(C)CCCC(=O)O)cs3)nc2-c2csc(n2)-c2csc(n2)C(C(O)c2ccccc2)NC(=O)CNC(=O)c2nc(sc2COC)[C@H](C(C)C)NC(=O)c2nc1sc2C (stereo partly drawn),0.125,0.25,0.5,0.25,> 16,2,1,2,4,1
CN[C@H](CC(C)C)C(=O)N[C@H]1C(=O)N[C@@H](CC(N)=O)C(=O)N[C@H]2C(=O)N[C@H]3C(=O)N[C@H](C(=O)N[C@H](C(=O)O)c4cc(O)cc(O)c4-c4cc3ccc4O)[C@H](O)c3ccc(c(Cl)c3)Oc3cc2cc(c3O[C@@H]2O[C@H](CO)[C@@H](O)[C@H](O)[C@H]2O[C@H]2C[C@](C)(N)[C@H](O)[C@H](C)O2)Oc2ccc(cc2Cl)[C@H]1O [VANCOMYCIN],,> 16,,,> 16,> 16,,0.125,0.25,> 16
CNC(=O)C[C@@H]1NC(=O)c2csc(n2)-c2ccc(-c3nc(CNC(=O)NCC(O)CC(=O)O)cs3)nc2-c2csc(n2)-c2csc(n2)C(C(O)c2ccccc2)NC(=O)CNC(=O)c2nc(sc2COC)[C@H](C(C)C)NC(=O)c2nc1sc2C (stereo partly drawn),2,> 16,8,8,,,,,,
CNC(=O)C[C@@H]1NC(=O)c2csc(n2)-c2ccc(-c3nc(C(=O)NCCCCO)cs3)nc2-c2csc(n2)-c2csc(n2)C(C(O)c2ccccc2)NC(=O)CNC(=O)c2nc(sc2COC)[C@H](C(C)C)NC(=O)c2nc1sc2C (stereo partly drawn),0.06,0.125,0.125,0.125,,,,,,
CNC(=O)C[C@@H]1NC(=O)c2csc(n2)-c2ccc(-c3nc(C(=O)N[C@@H](CO)C(=O)N4CCC[C@H]4C(N)=O)cs3)nc2-c2csc(n2)-c2csc(n2)C(C(O)c2ccccc2)NC(=O)CNC(=O)c2nc(sc2COC)[C@H](C(C)C)NC(=O)c2nc1sc2C (stereo partly drawn),,,,0.25,,,,,,
CNC(=O)C[C@@H]1NC(=O)c2csc(n2)-c2ccc(-c3nc(C(=O)NCCCN4CCOCC4)cs3)nc2-c2csc(n2)-c2csc(n2)C(C(O)c2ccccc2)NC(=O)CNC(=O)c2nc(sc2COC)[C@H](C(C)C)NC(=O)c2nc1sc2C (stereo partly drawn),0.06,0.06,0.125,0.06,,,,,,
CNC(=O)C[C@@H]1NC(=O)c2csc(n2)-c2ccc(-c3nc(C(=O)NCCCCCC(=O)O)cs3)nc2-c2csc(n2)-c2csc(n2)C(C(O)c2ccccc2)NC(=O)CNC(=O)c2nc(sc2COC)[C@H](C(C)C)NC(=O)c2nc1sc2C (stereo partly drawn),0.03,0.03,0.06,0.015,,,,,,
CNC(=O)C[C@@H]1NC(=O)c2csc(n2)-c2ccc(-c3nc(C(=O)NCCCCN=C(N)N)cs3)nc2-c2csc(n2)-c2csc(n2)C(C(O)c2ccccc2)NC(=O)CNC(=O)c2nc(sc2COC)[C@H](C(C)C)NC(=O)c2nc1sc2C (stereo partly drawn),8,8,8,4,,,,,,
CNC(=O)C[C@@H]1NC(=O)c2csc(n2)-c2ccc(-c3nc(C(=O)N4CC(C(N)=O)C4)cs3)nc2-c2csc(n2)-c2csc(n2)C(C(O)c2ccccc2)NC(=O)CNC(=O)c2nc(sc2COC)[C@H](C(C)C)NC(=O)c2nc1sc2C (stereo partly drawn),,,,0.06,,,,,,
CNC(=O)C[C@@H]1NC(=O)c2csc(n2)-c2ccc(-c3nc(C(=O)N4CC(C(=O)N[C@H](CCC(=O)O)C(=O)O)C4)cs3)nc2-c2csc(n2)-c2csc(n2)C(C(O)c2ccccc2)NC(=O)CNC(=O)c2nc(sc2COC)[C@H](C(C)C)NC(=O)c2nc1sc2C (stereo partly drawn),,,> 32,> 32,,,,,,
CNC(=O)C[C@@H]1NC(=O)c2csc(n2)-c2ccc(-c3nc(C(=O)NCCC[N+]4([O-])CCOCC4)cs3)nc2-c2csc(n2)-c2csc(n2)C(C(O)c2ccccc2)NC(=O)CNC(=O)c2nc(sc2COC)[C@H](C(C)C)NC(=O)c2nc1sc2C (stereo partly drawn),1,2,2,2,,,,,,
CNC(=O)C[C@@H]1NC(=O)c2csc(n2)-c2ccc(-c3nc(C(=O)NCC(O)C(=O)O)cs3)nc2-c2csc(n2)-c2csc(n2)C(C(O)c2ccccc2)NC(=O)CNC(=O)c2nc(sc2COC)[C@H](C(C)C)NC(=O)c2nc1sc2C (stereo partly drawn),0.5,1,4,4,,,,,,
CNC(=O)C[C@@H]1NC(=O)c2csc(n2)-c2ccc(-c3nc(C(=O)N[C@@H](CCC(=O)O)C(=O)NCCCCCC(=O)O)cs3)nc2-c2csc(n2)-c2csc(n2)C(C(O)c2ccccc2)NC(=O)CNC(=O)c2nc(sc2COC)[C@H](C(C)C)NC(=O)c2nc1sc2C (stereo partly drawn),,,> 32,> 32,,,,,,
CNC(=O)C[C@@H]1NC(=O)c2csc(n2)-c2ccc(-c3nc(C(=O)NCCNCCO)cs3)nc2-c2csc(n2)-c2csc(n2)C(C(O)c2ccccc2)NC(=O)CNC(=O)c2nc(sc2COC)[C@H](C(C)C)NC(=O)c2nc1sc2C (stereo partly drawn),2,4,2,2,,,,,,
CNC(=O)C[C@@H]1NC(=O)c2csc(n2)-c2ccc(-c3nc(C(=O)NCC(O)CO)cs3)nc2-c2csc(n2)-c2csc(n2)C(C(O)c2ccccc2)NC(=O)CNC(=O)c2nc(sc2COC)[C@H](C(C)C)NC(=O)c2nc1sc2C (stereo partly drawn),0.015,0.015,0.125,0.06,,,,,,
CNC(=O)C[C@@H]1NC(=O)c2csc(n2)-c2ccc(-c3nc(C(=O)NCCCC(=O)O)cs3)nc2-c2csc(n2)-c2csc(n2)C(C(O)c2ccccc2)NC(=O)CNC(=O)c2nc(sc2COC)[C@H](C(C)C)NC(=O)c2nc1sc2C (stereo partly drawn),0.015,0.03,0.25,0.125,,,,,,
CNC(=O)C[C@@H]1NC(=O)c2csc(n2)-c2ccc(-c3nc(C(=O)NCCN4CCOCC4)cs3)nc2-c2csc(n2)-c2csc(n2)C(C(O)c2ccccc2)NC(=O)CNC(=O)c2nc(sc2COC)[C@H](C(C)C)NC(=O)c2nc1sc2C (stereo partly drawn),0.06,0.06,0.5,0.25,,,,,,
CNC(=O)C[C@@H]1NC(=O)c2csc(n2)-c2ccc(-c3nc(C(=O)N[C@@H](CCC(=O)O)C(=O)N4CCCC[C@H]4C(N)=O)cs3)nc2-c2csc(n2)-c2csc(n2)C(C(O)c2ccccc2)NC(=O)CNC(=O)c2nc(sc2COC)[C@H](C(C)C)NC(=O)c2nc1sc2C (stereo partly drawn),,,,4,,,,,,
CNC(=O)C[C@@H]1NC(=O)c2csc(n2)-c2ccc(-c3nc(C(=O)NCCC(=O)O)cs3)nc2-c2csc(n2)-c2csc(n2)C(C(O)c2ccccc2)NC(=O)CNC(=O)c2nc(sc2COC)[C@H](C(C)C)NC(=O)c2nc1sc2C (stereo partly drawn),0.06,0.06,0.5,0.5,,,,,,
CNC(=O)C[C@@H]1NC(=O)c2csc(n2)-c2ccc(-c3nc(C(=O)NCCOCCO)cs3)nc2-c2csc(n2)-c2csc(n2)C(C(O)c2ccccc2)NC(=O)CNC(=O)c2nc(sc2COC)[C@H](C(C)C)NC(=O)c2nc1sc2C (stereo partly drawn),0.125,0.06,0.25,0.06,,,,,,
CNC(=O)C[C@@H]1NC(=O)c2csc(n2)-c2ccc(-c3nc(C(=O)N[C@@H](CC(=O)O)C(=O)NCCCCCC(=O)O)cs3)nc2-c2csc(n2)-c2csc(n2)C(C(O)c2ccccc2)NC(=O)CNC(=O)c2nc(sc2COC)[C@H](C(C)C)NC(=O)c2nc1sc2C (stereo partly drawn),,,> 32,> 32,,,,,,
CNC(=O)C[C@@H]1NC(=O)c2csc(n2)-c2ccc(-c3nc(C(=O)NCCO)cs3)nc2-c2csc(n2)-c2csc(n2)C(C(O)c2ccccc2)NC(=O)CNC(=O)c2nc(sc2COC)[C@H](C(C)C)NC(=O)c2nc1sc2C (stereo partly drawn),0.03,0.03,0.06,0.125,,,,,,
CNC(=O)C[C@@H]1NC(=O)c2csc(n2)-c2ccc(-c3nc(C(=O)NCCCN)cs3)nc2-c2csc(n2)-c2csc(n2)C(C(O)c2ccccc2)NC(=O)CNC(=O)c2nc(sc2COC)[C@H](C(C)C)NC(=O)c2nc1sc2C (stereo partly drawn),2,2,1,1,,,,,,
CNC(=O)C[C@@H]1NC(=O)c2csc(n2)-c2ccc(-c3nc(C(=O)NCCN=C(N)N)cs3)nc2-c2csc(n2)-c2csc(n2)C(C(O)c2ccccc2)NC(=O)CNC(=O)c2nc(sc2COC)[C@H](C(C)C)NC(=O)c2nc1sc2C (stereo partly drawn),8,8,4,8,,,,,,
CNC(=O)C[C@@H]1NC(=O)c2csc(n2)-c2ccc(-c3nc(C(=O)NCCN)cs3)nc2-c2csc(n2)-c2csc(n2)C(C(O)c2ccccc2)NC(=O)CNC(=O)c2nc(sc2COC)[C@H](C(C)C)NC(=O)c2nc1sc2C (stereo partly drawn),2,2,2,1,,,,,,
CNC(=O)C[C@@H]1NC(=O)c2csc(n2)-c2ccc(-c3nc(C(=O)NCC[C@H](O)C(=O)O)cs3)nc2-c2csc(n2)-c2csc(n2)C(C(O)c2ccccc2)NC(=O)CNC(=O)c2nc(sc2COC)[C@H](C(C)C)NC(=O)c2nc1sc2C (stereo partly drawn),0.03,0.25,4,2,,,,,,

# From ChEMBL document CHEMBL1144979, “Combinatorial modification of natural products: synthesis and in vitro analysis of derivatives of thiazole peptide antibiotic GE2270 A: A-ring modifications” (Bioorg Med Chem Lett, 2003)
